TAAR1 antagonist – human TAAR1 antagonists, primary screen, Fluo-8 calcium fluorescence, CHO RD-HGA16 cells. inhibition, % at 3 µM. antagonist. hit rate 1.5% among 360,000;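 active = inhibition above a per-plate cutoff, the mean inhibition of test compounds on that plate plus 3 SD, cut at about 49% in these data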;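 also: 0% = DMSO plus EC80 beta-PEA response and 100% = DMSO alone without agonist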
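Test system – hTAAR1-expressing CHO RD-HGA16 cells, Gα16-coupled · Reagent – β-PEA at EC80 concentration, post-compound challenge · Compound dosing – 3 µM, single point · Timing – 140 s kinetic read after compound, 140 s after agonist · Detection – Fluo-8 intracellular calcium dye fluorescence, real-time kinetic reads · Control set – DMSO and EC80 PEA controls · Repeats – n of 1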
CHO parental Ca – ATP-evoked calcium signal inhibitors, parental CHO, primary screen, counter-screen for OX1R antagonist project, cell-based, fluorescence, Fluo-8 calcium dye; parental CHO-K1, ATP-induced calcium, Fluo-8 fluorescence; inhibition, % at 5.6 µM; hit rate 0.63% among 330,000; AID 463079, 2010;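 active = inhibition above that plate's mean sample inhibition plus 3 SD, cut at about 26% in these data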;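 also: 0% = ATP-challenged DMSO wells and 100% = DMSO wells without ATP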
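Test system: untransfected parental CHO cell line. Compound: one dose, 5.6 µM nominal. Detection: intracellular calcium via Fluo-8 no-wash fluorescent dye. Measure: % inhibition. Benchmarks: ATP-challenged DMSO wells low, unchallenged DMSO wells high.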
OX1R antag-1 – OX1R (HCRTR1) antagonists, primary screen, fluorescence, CHO/OX1R cells, Fluo-8 calcium, orexin A | AID 434989, 2010 | Fluo-8 calcium fluorescence | inhibition, % at 5 µM | hit rate 0.43% among 330,000 | Orexin/Hypocretin receptor type 1 (Homo sapiens), O43613;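 active = inhibition above its plate's threshold, mean inhibition of all tested compounds on the plate plus 3 SD, cut at about 37% in these data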;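 also: 0% = orexin A challenge wells and 100% = SB-334867-A antagonist wells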
TAAR1 agonist – human TAAR1 agonists, primary screen, Fluo-8 calcium fluorescence, CHO RD-HGA16 cells. AID 624467, 2012. hit rate 0.99% among 360,000. vehicle wells 0%, saturating PEA agonist 100%. activation, % at 3 µM. Trace amine-associated receptor 1 (Homo sapiens), Q96RJ0;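 active = activation above the mean activation of all test compounds in the run plus 3 SD, cut at about 38% in these data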
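Assay system: CHO-derived RD-HGA16 cells with stable Gα16 and human TAAR1; timing: 17-24 h seeding, 75 min 37 °C dye, 30 min RT; read-out: % activation from peak over basal fluorescence ratio, DMSO-to-PEA scaled; measured by: kinetic Fluo-8 calcium fluorescence; benchmarks: low control DMSO, high control PEA (EC100); doses: 3 µM single concentration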
GPR7 antagonist – GPR7 receptor antagonists, primary screen, cell-based, fluorescence, single concentration | Neuropeptides B/W receptor type 1 (Homo sapiens), P48145 | GPR7-expressing cells, fluorescence antagonist assay | inhibition, % at 4.4 µM | hit rate 1.1% among 290,000 | AID 1861, 2009; in the data active = inhibition above about 16%, passing the limit was not always enough;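 also: cells stimulated with the agonist NPW; 0% = agonist with vehicle and 100% = vehicle without agonist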
Target sequence (P48145 whole entry, looked up): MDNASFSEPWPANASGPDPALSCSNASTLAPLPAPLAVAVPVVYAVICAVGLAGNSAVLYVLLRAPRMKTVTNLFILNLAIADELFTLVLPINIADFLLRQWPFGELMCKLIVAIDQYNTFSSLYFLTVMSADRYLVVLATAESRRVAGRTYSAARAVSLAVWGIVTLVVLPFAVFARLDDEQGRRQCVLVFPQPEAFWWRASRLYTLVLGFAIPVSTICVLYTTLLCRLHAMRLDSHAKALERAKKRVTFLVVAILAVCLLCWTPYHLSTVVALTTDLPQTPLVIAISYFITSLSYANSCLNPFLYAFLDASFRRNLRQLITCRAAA
OX1R antag-2 – antagonists of human orexin 1 receptor (OX1R) | Orexin/Hypocretin receptor type 1 (Homo sapiens), O43613 | OX1R-expressing cells, FRET antagonist read-out | inhibition, % at 6.6 µM | hit rate 1.8% among 330,000 | AID 485270, 2010; in the data active = inhibition mostly above about 38%, no sharp cut-off; inactive = mostly below about 40%;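 also: 0% = agonist challenge alone and 100% = reference antagonist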
The depositor's hits bear a star; . = not tested or not shown. A selection: hits, their analogues and other compounds. The true share with any hit is near 4.6%.

SMILES | TAAR1 antagonist | CHO parental Ca | OX1R antag-1 | TAAR1 agonist | GPR7 antagonist | OX1R antag-2
COc1ccc(CN2CCN(C(=O)COc3cccc(C)c3)CC2)c(OC)c1 | -4.8 | . | . | 4.1 | 7.2 | .
COc1ccc(CCNC(=O)c2c(N)n(CCN3CCOCC3)c3nc4ccccc4nc23)cc1 | 48.1 | -19.0 | -30.4 | 15.5 | -17.4 | 45.4
COc1ccccc1CN1CCN(C(=O)COc2cccc(C)c2)CC1 | -4.5 | -10.7 | -15.9 | 10.6 | 14.5* | 1.5
CC12C=CC(=O)CC1CCC1C2CCC2(C)C(O)C(O)CC12 (centres undefined) | 57.6* | . | . | 22.1 | . | .
CCCCCOc1ccc(C)cc1CN(CCCl)CCCl | -9.7 | -14.7 | -31.2 | 1.4 | 30.1* | 4.4
CC(C)Sc1nnc([C@@H](N)Cc2c[nH]c3ccccc23)o1 | 13.2 | -8.5 | 5.8 | 0.6 | -0.6 | 40.3*
c1ccc(C2CC2)c(OCC2=NCCN2)c1 | -14.6 | -0.6 | -10.4 | 23.5 | . | 9.5
CCN1CC2([N+](=O)[O-])CC=C(Cl)C([N+](=O)[O-])(C1)C2 (centres undefined) | -11.4 | -1.2 | -6.7 | 0.9 | -13.1 | 27.1
COC(=O)C1=C(c2cc3ccccc3o2)C[C@@H]2CC[C@H]1N2C(=O)NCc1cccc2ccccc12 | 5.8 | -14.3 | 30.7 | 7.5 | . | 69.0*
NCCc1ccc(OCc2ccccc2)c(OCc2ccccc2)c1 | 45.9 | 22.2 | 11.5 | 55.1* | . | -6.7
Nc1ncc([N+](=O)[O-])s1 | -17.8 | -7.3 | 0.1 | 2.0 | . | 36.4*
COc1cc(OC)c(OC)cc1CNCCc1ccc(F)cc1 | -24.9 | . | . | 5.0 | 13.5 | .
COc1ccccc1CNCCc1ccc(F)cc1 | -8.7 | -18.9 | -21.2 | 40.5* | -2.6 | 4.0
CC(=O)N1Cc2cnnn2-c2ccccc2C1(C#N)Cc1ccccc1 (centres undefined) | 1.6 | . | . | 2.2 | . | .
CC(Cc1ccccc1)NC(=O)CCCCC(=O)NC(C)Cc1ccccc1 (centres undefined) | -7.9 | -9.2 | -7.8 | 3.2 | -2.7 | 23.2
O=C1NC(=O)C(=Cc2ccc(SC3CCCCC3)o2)C(=O)N1 | 59.4* | 1.1 | -9.2 | 30.1 | -15.7 | 20.6
CCC(=NCc1ccco1)c1c(O)n(C)c(=O)n(C)c1=O | -15.2 | -9.7 | 11.6 | 21.2 | -10.0 | 5.5
C[C@]12CCC3C(CC[C@H]4C[C@H](O)CC[C@]34C)C1C[C@H](O)[C@@H]2O (some centres undefined) | 60.3* | 0.0 | 5.7 | 18.5 | . | 5.0
C1=C(c2c[nH]c3ccccc23)CCNC1 | 5.1 | -4.8 | -14.1 | 9.5 | -6.3 | 26.5
CC(C)N1CC=C(c2c[nH]c3ccccc23)CC1 | -9.9 | -19.6 | -20.8 | 38.3* | -2.4 | 27.4
C[C@]12CCC3C(CC[C@H]4C[C@H](O)CC[C@]34C)C1C[C@@H](O)[C@@H]2O (some centres undefined) | -5.2 | -6.9 | 7.4 | 2.6 | . | 14.9
CC(C)(C)NC(=S)N1Cc2ccccc2-n2nncc2C1 | -19.9 | . | . | 1.1 | . | .
C=C(C)CC1(CC)C(=O)NC(=S)NC1=O | -34.3 | . | . | 1.6 | . | .
c1ccc(N2C3C4CC(C5CCCC54)C32)cc1 (centres undefined) | -7.9 | . | . | -1.3 | . | .
COc1cc2c(cc1OC)-c1c(OC)c(OC)c(OC)c3ccnc(c13)C2=O | . | -24.3 | -6.3 | . | 2.8 | 68.2*
CCOC(=O)C1=C(N)OC2=C(C(=O)CCC2)[C@]12C(=O)N(CC(N)=O)c1ccccc12 | -14.7 | -4.0 | 6.6 | 2.4 | -18.1 | 1.6
CNC(=S)N1CC2CC(C1)c1cccc(=O)n1C2 (centres undefined) | -7.1 | -1.4 | -1.5 | 4.8 | -4.1 | 18.7
O=c1[nH]c2ccccc2n1C1CCN(C(c2nnnn2-c2ccc3c(c2)OCCO3)C2CC2)CC1 (centres undefined) | 61.7* | . | . | 14.9 | . | .
Cc1cccc(NP(=O)(Oc2ccccc2F)Oc2ccccc2F)c1C | 54.5* | 47.1* | 5.6 | 7.9 | -4.3 | 20.4
CCC1(CC)C(=O)C=CNC1=O | -5.2 | 1.0 | 4.6 | 2.4 | . | 17.8
